Assay results as given in ChEMBL document CHEMBL1146144, “Identification of a novel boron-containing antibacterial agent (AN0128) with anti-inflammatory activity, for the potential treatment of cutaneous diseases” (2006).
≈ marks a conversion by molar mass, not a printed value.

Key:
Format in all cases: functional
[1] = tested on: Haemophilus influenzae; test: Antibacterial activity against Haemophilus influenzae
[2] = tested on: Staphylococcus aureus; test: Antibacterial activity against Staphylococcus aureus
[3] = tested on: Bacillus subtilis; test: Antibacterial activity against Bacillus subtilis
[4] = tested on: Staphylococcus epidermidis; test: Antibacterial activity against Staphylococcus epidermidis
[5] = tested on: Cutibacterium acnes; test: Antibacterial activity against Propionibacterium acnes
[6] = tested on: PBMC; test: Inhibition of PHA-induced IFN-gamma release in human PBMC at 10 uM relative to Dexamethasone
Outline: (§1)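 Test compound at a single concentration of 10. Stimulation: LPS for 24 h (TNF-α, IL-1β), PHA for 24 h (IFN-γ), concanavalin A for 48 h (IL-4). Cytokines released were measured by ELISA. Inhibition is given as percent of untreated control.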

[7] = tested on: PBMC; test: Inhibition of LPS-induced IL1-beta release in human PBMC at 10 uM […]; outline: as §1
[8] = tested on: PBMC; test: Inhibition of LPS-induced TNFalpha release in human PBMC at 10 uM relative to Dexamethasone; outline: as §1
[9] = tested on: PBMC; test: Inhibition of concanavalin A-induced IL4 release in human PBMC at 10 uM relative to Dexamethasone; outline: as §1

SMILES	MIC [1] [µg/mL]	MIC [2] [µg/mL]	MIC [3] [µg/mL]	MIC [4] [µg/mL]	MIC [5] [µg/mL]	inhibition at 10 µM [6] [%]	inhibition at 10 µM [7] [%]	inhibition at 10 µM [8] [%]	inhibition at 10 µM [9] [%]
Cc1ccc(B(CCc2ccccc2)OC(=O)c2ncccc2O)cc1Cl	> 64	0.5 (≈ 1.32 µM)	1 (≈ 2.63 µM)	1 (≈ 2.63 µM)	1 (≈ 2.63 µM)				
CN(C)c1ccc(B(OC(=O)c2ncccc2O)c2ccc(N(C)C)c(Cl)c2)cc1Cl	> 64	32 (≈ 69.8 µM)	64 (≈ 140 µM)	32 (≈ 69.8 µM)					
O=C(OB(c1cccnc1)c1cccc(Cl)c1)c1ncccc1O	32 (≈ 94.5 µM)	16 (≈ 47.3 µM)		32 (≈ 94.5 µM)					
Cc1ccc(B(OC(=O)c2ncccc2O)c2ccc(C)c(Cl)c2)cc1	> 64	4 (≈ 10.9 µM)	2 (≈ 5.47 µM)	2 (≈ 5.47 µM)	3 (≈ 8.21 µM)				
Cc1ccc(B(OC(=O)c2ncccc2C(=O)O)c2ccc(C)c(Cl)c2)cc1Cl	8 (≈ 18.7 µM)	0.125 (≈ 0.292 µM)	8 (≈ 18.7 µM)	4 (≈ 9.34 µM)	3 (≈ 7.01 µM)				
CSc1cccc(B(OC(=O)c2ncccc2O)c2cccc(Cl)c2)c1	> 64	8 (≈ 20.9 µM)	4 (≈ 10.4 µM)	8 (≈ 20.9 µM)	3 (≈ 7.82 µM)				
O=C(OB(c1ccsc1)c1cccc(Cl)c1)c1ncccc1O	32 (≈ 93.1 µM)	32 (≈ 93.1 µM)	16 (≈ 46.6 µM)	32 (≈ 93.1 µM)	10 (≈ 29.1 µM)				
Cc1ccc(B(OC(=O)c2ncccc2C(=O)c2ccccc2)c2ccc(C)c(Cl)c2)cc1Cl	> 64	0.5 (≈ 1.02 µM)	64 (≈ 131 µM)	32 (≈ 65.5 µM)	30 (≈ 61.5 µM)				
Cc1ccc(B(OC(=O)c2ncccc2N)c2ccc(C)c(Cl)c2)cc1Cl	> 64	> 64	2 (≈ 5.01 µM)	> 64	1 (≈ 2.51 µM)				
O=C(OB(c1ccc(Cl)cc1)c1cccnc1)c1ncccc1O	16 (≈ 47.3 µM)	64 (≈ 189 µM)		32 (≈ 94.5 µM)					
O=C(OB(c1cccc(F)c1)c1cccc(F)c1)c1ncccc1O	> 64	> 64	> 64	> 64	> 100				
Cc1ccc(B(OC(=O)c2ccc(C(=O)O)cn2)c2ccc(C)c(Cl)c2)cc1Cl	8 (≈ 18.7 µM)	0.5 (≈ 1.17 µM)	8 (≈ 18.7 µM)	8 (≈ 18.7 µM)	3 (≈ 7.01 µM)	24	80	100	9
Cc1cc(Cl)ccc1B(OC(=O)c1ncccc1O)c1ccc(Cl)cc1C	16 (≈ 40 µM)	4 (≈ 10 µM)	0.5 (≈ 1.25 µM)	2 (≈ 5 µM)	0.3 (≈ 0.75 µM)	15	103	101	57
O=C(OB(c1ccc(Cl)cc1)c1ccc(Cl)nc1)c1ncccc1O	32 (≈ 85.8 µM)	32 (≈ 85.8 µM)		32 (≈ 85.8 µM)					
O=C(OB(c1cccc(Cl)c1)c1cccc(Cl)c1)c1ncccc1O	16 (≈ 43 µM)	≤ 0.125	16 (≈ 43 µM)	8 (≈ 21.5 µM)	10 (≈ 26.9 µM)				
Cc1ccc(B(OC(=O)c2ncccc2O)c2ccc(C)c(Cl)c2)cc1Cl	> 64	1 (≈ 2.5 µM)	1 (≈ 2.5 µM)	0.5 (≈ 1.25 µM)	0.3 (≈ 0.75 µM)	-20	99	100	-21
CCOc1ccc(B(OC(=O)c2ncccc2O)c2ccc(OCC)c(Cl)c2)cc1Cl	> 64	2 (≈ 4.35 µM)	2 (≈ 4.35 µM)	2 (≈ 4.35 µM)	1 (≈ 2.17 µM)				
O=C(OB(c1ccc(F)c(Cl)c1)c1ccc(F)c(Cl)c1)c1ncccc1O	4 (≈ 9.8 µM)	1 (≈ 2.45 µM)	8 (≈ 19.6 µM)	8 (≈ 19.6 µM)	3 (≈ 7.35 µM)				
Cc1ccccc1B(OC(=O)c1ncccc1O)c1cccc(Cl)c1	> 64	8 (≈ 22.8 µM)	4 (≈ 11.4 µM)	8 (≈ 22.8 µM)	3 (≈ 8.53 µM)				
CC(=O)Oc1cccnc1C(=O)OB(c1ccc(C)c(Cl)c1)c1ccc(C)c(Cl)c1	> 64	2 (≈ 4.52 µM)	0.5 (≈ 1.13 µM)	1 (≈ 2.26 µM)	1 (≈ 2.26 µM)		-49	101	
Cc1ccc(B(OC(=O)c2ccccn2)c2ccc(C)c(Cl)c2)cc1Cl		0.5 (≈ 1.3 µM)		> 64					
Cc1ccc(B(OC(=O)c2cc(C(=O)O)ccn2)c2ccc(C)c(Cl)c2)cc1Cl		2 (≈ 4.67 µM)		4 (≈ 9.34 µM)	3 (≈ 7.01 µM)				
CC[C@H]1OC(=O)[C@H](C)[C@@H](O[C@H]2C[C@@](C)(OC)[C@@H](O)[C@H](C)O2)[C@H](C)[C@@H](O[C@@H]2O[C@H](C)C[C@H](N(C)C)[C@H]2O)[C@](C)(O)C[C@@H](C)C(=O)[C@H](C)[C@@H](O)[C@]1(C)O [ERYTHROMYCIN]	4 (≈ 5.45 µM)	0.5 (≈ 0.681 µM)	0.1 (≈ 0.136 µM)	0.15 (≈ 0.204 µM)	0.1 (≈ 0.136 µM)		-32	22	
O=C(OB(c1ccc(Cl)cc1)c1ccc(Cl)cc1)c1ncccc1O	16 (≈ 43 µM)	4 (≈ 10.8 µM)	1 (≈ 2.69 µM)	1 (≈ 2.69 µM)	1 (≈ 2.69 µM)				
